Assay results published in ChEMBL document CHEMBL4190234, “Design, synthesis and anticancer activity of new monastrol analogues bearing 1,3,4-oxadiazole moiety” (Eur J Med Chem, 2017).

Legend:
Assay type in all cases: functional
SW-620 = assay: Growth inhibition of human SW620 cells at 10 uM incubated for 48 hrs by sulforhodamine B assay relative to control; conditions: SW-620, 48 h, read-out: GI
In short: (§1)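 NCI single-dose screen: cells grown in RPMI 1640 with 5% FBS and 2 mM L-glutamine, plated at 5,000–40,000 cells/well and preincubated 24 h at 37 °C, 5% CO2. Compounds taken from DMSO stock and tested at final 10 µM for 48 h. Cells fixed with TCA, stained with 0.4% SRB, absorbance read at 515 nm. Percentage growth calculated against untreated controls; controls held DMSO at the same dilution.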

ACHN = assay: Growth inhibition of human ACHN cells at 10 uM incubated for 48 hrs by sulforhodamine B assay relative to control; conditions: read-out: GI
In short: (§2)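 Single-dose screen at 10 μM final: cells in RPMI 1640, 5% FBS, 2 mM L-glutamine, plated 5,000–40,000/well, preincubated 24 h at 37°C, 5% CO2; drug 48 h; adherent cells fixed with 10% TCA, suspension cells with 16% TCA; SRB stain, absorbance 515 nm; percentage growth versus untreated control, with time-zero plates.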

CAKI-1 = assay: Growth inhibition of human Caki1 cells at 10 uM incubated for 48 hrs by sulforhodamine B assay relative to control; conditions: CAKI-1, 48 h, read-out: GI; in short: as §2
NCI-H226 = assay: Growth inhibition of human NCI-H226 cells at 10 uM incubated for 48 hrs by sulforhodamine B assay relative to control; conditions: NCI-H226, 48 h, read-out: GI; in short: as §2
SN12C = assay: Growth inhibition of human SN12C cells at 10 uM incubated for 48 hrs by sulforhodamine B assay relative to control; conditions: read-out: GI; in short: as §1
NCI/ADR-RES = assay: Growth inhibition of human NCI/ADR-RES cells at 10 uM incubated for 48 hrs by sulforhodamine B assay relative to control; conditions: read-out: GI; in short: as §2
MDA-MB-468 = assay: Growth inhibition of human MDA-MB-468 cells at 10 uM incubated for 48 hrs by sulforhodamine B assay relative to control; conditions: MDA-MB-468, 48 h, read-out: GI; in short: as §2
Malme-3M = assay: Growth inhibition of human MALME-3M cells at 10 uM incubated for 48 hrs by sulforhodamine B assay relative to control; conditions: read-out: GI; in short: as §2
SNB-75 = assay: Growth inhibition of human SNB75 cells at 10 uM incubated for 48 hrs by sulforhodamine B assay relative to control; conditions: SNB-75, 48 h, read-out: GI; in short: as §1
UACC-257 = assay: Growth inhibition of human UACC257 cells at 10 uM incubated for 48 hrs by sulforhodamine B assay relative to control; conditions: UACC-257, 48 h, read-out: GI; in short: as §1
SF-268 = assay: Growth inhibition of human SF268 cells at 10 uM incubated for 48 hrs by sulforhodamine B assay relative to control; conditions: SF-268, 48 h, read-out: GI; in short: as §1
HOP-92 = assay: Growth inhibition of human HOP92 cells at 10 uM incubated for 48 hrs by sulforhodamine B assay relative to control; conditions: HOP-92, 48 h, read-out: GI; in short: as §2
SK-MEL-2 = assay: Growth inhibition of human SK-MEL-2 cells at 10 uM incubated for 48 hrs by sulforhodamine B assay relative to control; conditions: SK-MEL-2, 48 h, read-out: GI; in short: as §1
NCI-H460 = assay: Growth inhibition of human NCI-H460 cells at 10 uM incubated for 48 hrs by sulforhodamine B assay relative to control; conditions: NCI-H460, 48 h, read-out: GI; in short: as §2
NCI-H322M = assay: Growth inhibition of human NCI-H322M cells at 10 uM incubated for 48 hrs by sulforhodamine B assay relative to control; conditions: read-out: GI; in short: as §2
M14 = assay: Growth inhibition of human M14 cells at 10 uM incubated for 48 hrs by sulforhodamine B assay relative to control; conditions: M14, 48 h, read-out: GI; in short: as §2
A498 = assay: Growth inhibition of human A498 cells at 10 uM incubated for 48 hrs by sulforhodamine B assay relative to control; conditions: A498, 48 h, read-out: GI; in short: as §2
HCT-116 = assay: Growth inhibition of human HCT116 cells at 10 uM incubated for 48 hrs by sulforhodamine B assay relative to control; conditions: HCT-116, 48 h, read-out: GI; in short: as §2
EKVX = assay: Growth inhibition of human EKVX cells at 10 uM incubated for 48 hrs by sulforhodamine B assay relative to control; conditions: read-out: GI; in short: as §2
OVCAR-5 = assay: Growth inhibition of human OVCAR5 cells at 10 uM incubated for 48 hrs by sulforhodamine B assay relative to control; conditions: OVCAR-5, 48 h, read-out: GI; in short: as §2
MDA-MB-231 = assay: Growth inhibition of human MDA-MB-231 cells at 10 uM incubated for 48 hrs by sulforhodamine B assay relative to control; conditions: MDA-MB-231, 48 h, read-out: GI; in short: as §2
SR = assay: Growth inhibition of human SR cells at 10 uM incubated for 48 hrs by sulforhodamine B assay relative to control; conditions: read-out: GI; in short: as §1
UO-31 = assay: Growth inhibition of human UO31 cells at 10 uM incubated for 48 hrs by sulforhodamine B assay relative to control; conditions: UO-31, 48 h, read-out: GI; in short: as §1
K562 = assay: Growth inhibition of human K562 cells at 10 uM incubated for 48 hrs by sulforhodamine B assay relative to control; conditions: K562, 48 h, read-out: GI; in short: as §2
IGROV-1 = assay: Growth inhibition of human IGROV1 cells at 10 uM incubated for 48 hrs by sulforhodamine B assay relative to control; conditions: IGROV-1, 48 h, read-out: GI; in short: as §2
SF-539 = assay: Growth inhibition of human SF539 cells at 10 uM incubated for 48 hrs by sulforhodamine B assay relative to control; conditions: SF-539, 48 h, read-out: GI; in short: as §1
MOLT-4 = assay: Growth inhibition of human MOLT4 cells at 10 uM incubated for 48 hrs by sulforhodamine B assay relative to control; conditions: MOLT-4, 48 h, read-out: GI; in short: as §2
RPMI-8226 = assay: Growth inhibition of human RPMI8226 cells at 10 uM incubated for 48 hrs by sulforhodamine B assay relative to control; conditions: RPMI-8226, 48 h, read-out: GI; in short: as §2
OVCAR-4 = assay: Growth inhibition of human OVCAR4 cells at 10 uM incubated for 48 hrs by sulforhodamine B assay relative to control; conditions: OVCAR-4, 48 h, read-out: GI; in short: as §2
PC-3 = assay: Growth inhibition of human PC3 cells at 10 uM incubated for 48 hrs by sulforhodamine B assay relative to control; conditions: PC-3, 48 h, read-out: GI; in short: as §2
SF-295 = assay: Growth inhibition of human SF295 cells at 10 uM incubated for 48 hrs by sulforhodamine B assay relative to control; conditions: SF-295, 48 h, read-out: GI; in short: as §1

SMILES | inhibition of growth at 10 µM (SW-620) | inhibition of growth at 10 µM (ACHN) | inhibition of growth at 10 µM (CAKI-1) | inhibition of growth at 10 µM (NCI-H226) | inhibition of growth at 10 µM (SN12C) | inhibition of growth at 10 µM (NCI/ADR-RES) | inhibition of growth at 10 µM (MDA-MB-468) | inhibition of growth at 10 µM (Malme-3M) | inhibition of growth at 10 µM (SNB-75) | inhibition of growth at 10 µM (UACC-257) | inhibition of growth at 10 µM (SF-268) | inhibition of growth at 10 µM (HOP-92) | inhibition of growth at 10 µM (SK-MEL-2) | inhibition of growth at 10 µM (NCI-H460) | inhibition of growth at 10 µM (NCI-H322M) | inhibition of growth at 10 µM (M14) | inhibition of growth at 10 µM (A498) | inhibition of growth at 10 µM (HCT-116) | inhibition of growth at 10 µM (EKVX) | inhibition of growth at 10 µM (OVCAR-5) | further results
CCOC(=O)C1=C(C)NC(SCc2nnc(-c3ccc(Cl)cc3)o2)=NC1c1cccc(Cl)c1 (stereo not drawn) | < 10% | < 10% | 35.1% | < 10% | < 10% | 21.3% | < 10% | < 10% | 16.8% | 22.2% | < 10% | 49% | 39.9% | < 10% | < 10% | 26.2% | < 10% | 56.5% | < 10% | 10.5% | inhibition of growth at 10 µM (MDA-MB-231): 18.9%; inhibition of growth at 10 µM (SR): 16.4%; inhibition of growth at 10 µM (UO-31): 35.9%; inhibition of growth at 10 µM (K562): 27.5%; inhibition of growth at 10 µM (IGROV-1): 14.6%; inhibition of growth at 10 µM (SF-539): < 10%; inhibition of growth at 10 µM (MOLT-4): 45%; inhibition of growth at 10 µM (RPMI-8226): 46.4%; inhibition of growth at 10 µM (OVCAR-4): 16.9%; inhibition of growth at 10 µM (PC-3): 39.2%; inhibition of growth at 10 µM (SF-295): 25.5%
COc1ccc(-c2nnc(CSC3=NC(c4ccc(F)cc4)C(C(C)=O)=C(C)N3)o2)cc1 (stereo not drawn) | < 10% | < 10% | 29.9% | < 10% | < 10% | < 10% | < 10% | 12.3% | 17.3% | < 10% | < 10% | 16.5% | < 10% | < 10% | < 10% | 13.4% | < 10% | < 10% | < 10% | < 10% | inhibition of growth at 10 µM (MDA-MB-231): 14.4%; inhibition of growth at 10 µM (SR): 13.3%; inhibition of growth at 10 µM (UO-31): 29.7%; inhibition of growth at 10 µM (K562): < 10%; inhibition of growth at 10 µM (IGROV-1): < 10%; inhibition of growth at 10 µM (SF-539): < 10%; inhibition of growth at 10 µM (MOLT-4): 10.9%; inhibition of growth at 10 µM (RPMI-8226): 14%; inhibition of growth at 10 µM (OVCAR-4): 12.2%; inhibition of growth at 10 µM (PC-3): 18.7%; inhibition of growth at 10 µM (SF-295): < 10%
CCOC(=O)C1=C(C)NC(SCc2nnc(-c3ccc(Cl)cc3)o2)=NC1c1ccc(F)cc1 (stereo not drawn) | < 10% | < 10% | 17.5% | 10.6% | < 10% | < 10% | 17.1% | < 10% | < 10% | < 10% | < 10% | 27.8% | < 10% | < 10% | < 10% | < 10% | 12.3% | 21.7% | < 10% | < 10% | inhibition of growth at 10 µM (MDA-MB-231): < 10%; inhibition of growth at 10 µM (SR): 16.7%; inhibition of growth at 10 µM (UO-31): 22.2%; inhibition of growth at 10 µM (K562): 14.4%; inhibition of growth at 10 µM (IGROV-1): 17.1%; inhibition of growth at 10 µM (SF-539): < 10%; inhibition of growth at 10 µM (MOLT-4): 20.4%; inhibition of growth at 10 µM (RPMI-8226): 25.8%; inhibition of growth at 10 µM (OVCAR-4): < 10%; inhibition of growth at 10 µM (PC-3): 23.4%; inhibition of growth at 10 µM (SF-295): < 10%
